Data: ChEMBL document CHEMBL4732170, “Discovery of Small-Molecule Antagonists of the PWWP Domain of NSD2” (J Med Chem, 2021)
Calls of active or inactive are those of the source. The calls are words filed in the database; no cut-off is given here.

Experiments:
[1] = target: T1, Peregrin (Homo sapiens) (UniProt P55201); test: Binding affinity to BRPF1 PWWP domain (unknown origin) assessed as aggregation temperature at 400 uM by heating at 25 to 85 degC by differential static light scattering method
T1 sequence (whole entry): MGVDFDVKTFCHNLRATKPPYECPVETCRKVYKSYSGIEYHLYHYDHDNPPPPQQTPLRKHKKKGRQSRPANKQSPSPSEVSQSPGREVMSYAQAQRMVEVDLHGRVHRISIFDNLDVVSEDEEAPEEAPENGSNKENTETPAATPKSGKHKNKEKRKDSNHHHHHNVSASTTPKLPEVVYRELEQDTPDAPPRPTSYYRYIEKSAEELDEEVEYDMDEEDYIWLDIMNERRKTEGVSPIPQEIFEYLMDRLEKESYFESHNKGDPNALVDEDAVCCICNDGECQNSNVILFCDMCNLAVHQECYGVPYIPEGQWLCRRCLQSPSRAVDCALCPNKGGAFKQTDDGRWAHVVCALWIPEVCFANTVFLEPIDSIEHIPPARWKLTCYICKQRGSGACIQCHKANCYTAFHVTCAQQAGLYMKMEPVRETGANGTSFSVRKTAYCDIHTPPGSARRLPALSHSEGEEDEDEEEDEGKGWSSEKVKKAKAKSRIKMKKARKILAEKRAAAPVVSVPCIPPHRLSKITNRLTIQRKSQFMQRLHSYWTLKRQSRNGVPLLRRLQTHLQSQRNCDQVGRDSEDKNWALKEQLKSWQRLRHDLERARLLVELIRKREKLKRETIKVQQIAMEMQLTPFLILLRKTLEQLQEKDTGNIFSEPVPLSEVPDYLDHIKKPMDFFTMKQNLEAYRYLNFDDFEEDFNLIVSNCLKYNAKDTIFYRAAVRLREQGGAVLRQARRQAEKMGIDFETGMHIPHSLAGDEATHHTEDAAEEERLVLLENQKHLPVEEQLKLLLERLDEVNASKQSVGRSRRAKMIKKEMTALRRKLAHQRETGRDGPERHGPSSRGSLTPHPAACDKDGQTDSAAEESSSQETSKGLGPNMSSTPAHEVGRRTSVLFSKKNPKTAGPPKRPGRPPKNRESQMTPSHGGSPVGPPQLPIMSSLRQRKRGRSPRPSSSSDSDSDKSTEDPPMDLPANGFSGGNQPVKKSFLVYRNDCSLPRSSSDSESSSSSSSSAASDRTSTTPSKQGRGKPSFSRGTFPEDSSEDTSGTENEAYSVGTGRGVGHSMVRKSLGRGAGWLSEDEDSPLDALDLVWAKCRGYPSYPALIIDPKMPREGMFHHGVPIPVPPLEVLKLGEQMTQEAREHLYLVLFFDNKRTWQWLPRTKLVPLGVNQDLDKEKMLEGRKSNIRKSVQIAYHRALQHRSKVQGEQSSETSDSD

[2] = target: T2, Histone-lysine N-methyltransferase NSD2 (Homo sapiens, UniProt O96028); test: Binding affinity to NSD2 PWWP1 domain (unknown origin) assessed as dissociation constant by isothermal titration calorimetric analysis
T2 sequence (O96028 whole entry): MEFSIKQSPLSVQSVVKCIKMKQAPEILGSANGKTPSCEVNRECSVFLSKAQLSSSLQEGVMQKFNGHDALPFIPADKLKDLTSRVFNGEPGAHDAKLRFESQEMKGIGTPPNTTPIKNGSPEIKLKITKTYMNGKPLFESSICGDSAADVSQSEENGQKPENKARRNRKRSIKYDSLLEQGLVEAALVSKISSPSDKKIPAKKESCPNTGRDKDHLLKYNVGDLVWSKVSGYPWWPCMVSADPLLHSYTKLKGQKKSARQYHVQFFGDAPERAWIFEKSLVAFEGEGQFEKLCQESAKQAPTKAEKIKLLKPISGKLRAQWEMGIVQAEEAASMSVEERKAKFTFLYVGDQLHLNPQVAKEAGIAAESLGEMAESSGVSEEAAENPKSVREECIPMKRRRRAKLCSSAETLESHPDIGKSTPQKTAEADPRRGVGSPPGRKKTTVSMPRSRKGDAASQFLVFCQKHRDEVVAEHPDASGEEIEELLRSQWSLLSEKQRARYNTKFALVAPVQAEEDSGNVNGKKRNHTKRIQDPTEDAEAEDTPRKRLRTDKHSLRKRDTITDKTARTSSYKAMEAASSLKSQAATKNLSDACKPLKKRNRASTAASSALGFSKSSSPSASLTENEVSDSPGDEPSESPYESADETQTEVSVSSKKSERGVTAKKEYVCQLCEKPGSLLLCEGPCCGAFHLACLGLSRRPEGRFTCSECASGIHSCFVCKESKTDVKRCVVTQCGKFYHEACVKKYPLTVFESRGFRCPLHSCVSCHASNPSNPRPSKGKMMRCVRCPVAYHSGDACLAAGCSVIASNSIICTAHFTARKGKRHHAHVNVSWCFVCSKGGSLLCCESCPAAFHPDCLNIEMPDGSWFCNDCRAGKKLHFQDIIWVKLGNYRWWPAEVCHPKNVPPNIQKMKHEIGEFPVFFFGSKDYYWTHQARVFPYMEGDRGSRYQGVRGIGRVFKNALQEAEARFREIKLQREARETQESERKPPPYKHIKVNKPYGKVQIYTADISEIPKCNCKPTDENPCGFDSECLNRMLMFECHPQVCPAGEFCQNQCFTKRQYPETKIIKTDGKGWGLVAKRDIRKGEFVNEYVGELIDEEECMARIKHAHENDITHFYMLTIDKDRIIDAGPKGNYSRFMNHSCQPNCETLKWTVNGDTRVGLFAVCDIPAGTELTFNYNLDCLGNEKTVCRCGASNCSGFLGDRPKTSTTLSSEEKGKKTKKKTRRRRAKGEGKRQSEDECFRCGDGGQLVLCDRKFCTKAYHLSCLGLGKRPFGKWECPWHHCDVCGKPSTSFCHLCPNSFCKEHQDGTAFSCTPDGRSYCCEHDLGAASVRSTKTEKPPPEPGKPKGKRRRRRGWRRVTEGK
Summary of the method: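 Reverse ITC: purified NSD2-PWWP1 (aa 211-350, human, E. coli-expressed, His-tag removed) dialyzed into 20 mM Tris pH 7.5, 100 mM NaCl. Protein at 1 mM titrated into cell holding 40 μM ligand, 1% DMSO in both. Twelve 4 μL injections at 25 °C. Kd from one-binding-site model fit.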

[3] = target: DNA mismatch repair protein Msh6 (Homo sapiens) (UniProt P52701); test: Binding affinity to MSH6 PWWP domain (unknown origin) assessed as aggregation temperature at 400 uM by heating at 25 to 85 degC by differential static light scattering method
[4] = target: DNA (cytosine-5)-methyltransferase 3B (Homo sapiens) (UniProt Q9UBC3); test: Binding affinity to DNMT3b PWWP domain (unknown origin) assessed as aggregation temperature at 400 uM by heating at 25 to 85 degC by differential static light scattering method

Sequence of DNA mismatch repair protein Msh6 (Homo sapiens) (P52701 whole entry, the tested form may be a part): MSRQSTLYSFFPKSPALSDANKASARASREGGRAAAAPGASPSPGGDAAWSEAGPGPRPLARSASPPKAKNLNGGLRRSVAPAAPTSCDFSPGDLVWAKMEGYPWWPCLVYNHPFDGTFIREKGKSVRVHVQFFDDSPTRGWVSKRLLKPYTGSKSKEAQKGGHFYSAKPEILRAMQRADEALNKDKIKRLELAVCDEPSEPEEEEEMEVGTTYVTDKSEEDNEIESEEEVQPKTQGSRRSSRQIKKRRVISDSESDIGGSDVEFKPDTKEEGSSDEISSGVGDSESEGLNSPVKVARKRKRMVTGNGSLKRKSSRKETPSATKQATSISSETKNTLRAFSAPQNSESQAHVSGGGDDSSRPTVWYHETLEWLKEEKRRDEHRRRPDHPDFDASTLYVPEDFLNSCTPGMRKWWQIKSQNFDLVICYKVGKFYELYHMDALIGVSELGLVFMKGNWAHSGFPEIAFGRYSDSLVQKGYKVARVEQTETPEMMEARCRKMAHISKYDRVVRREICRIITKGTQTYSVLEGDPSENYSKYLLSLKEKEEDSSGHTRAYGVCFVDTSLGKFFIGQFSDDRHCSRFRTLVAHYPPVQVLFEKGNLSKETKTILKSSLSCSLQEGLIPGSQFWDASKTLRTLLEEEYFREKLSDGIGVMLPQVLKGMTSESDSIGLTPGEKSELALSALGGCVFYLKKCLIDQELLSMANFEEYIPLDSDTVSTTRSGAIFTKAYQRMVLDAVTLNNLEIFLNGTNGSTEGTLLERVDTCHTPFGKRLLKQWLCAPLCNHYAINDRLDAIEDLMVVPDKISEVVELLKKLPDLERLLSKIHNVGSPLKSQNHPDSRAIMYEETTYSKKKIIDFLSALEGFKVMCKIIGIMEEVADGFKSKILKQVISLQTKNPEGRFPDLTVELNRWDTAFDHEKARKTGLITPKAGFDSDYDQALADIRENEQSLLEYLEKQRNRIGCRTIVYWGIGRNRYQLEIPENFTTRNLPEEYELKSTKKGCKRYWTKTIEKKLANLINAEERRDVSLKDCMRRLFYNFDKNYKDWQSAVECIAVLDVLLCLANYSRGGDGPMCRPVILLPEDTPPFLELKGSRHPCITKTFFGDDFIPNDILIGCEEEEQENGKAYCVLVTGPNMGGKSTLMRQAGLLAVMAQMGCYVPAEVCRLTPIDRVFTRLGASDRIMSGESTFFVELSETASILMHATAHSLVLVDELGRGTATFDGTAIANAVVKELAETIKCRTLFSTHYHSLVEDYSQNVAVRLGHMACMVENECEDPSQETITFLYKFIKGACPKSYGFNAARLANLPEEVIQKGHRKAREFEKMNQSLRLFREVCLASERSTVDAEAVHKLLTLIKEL

With `N#Cc1ccc(C(C(N)=O)N2CCC2c2ccc(Cl)cc2)cc1` (centres undefined) the Activity [1] was “inactive”, the Kd [2] was 8.9 µM and the Activity [3] was “inactive”. For the same molecule, the Activity [4] was “inactive”.
